Publication PMC7501995 (Cell metabolism, 2020)

Columns and labels:
C57BL/6J mice = experiment: Oral administration in drinking water to wild-type C57BL/6J mice; type: in vivo, mouse
[1] = tested on: primary mouse hepatocytes; experiment: Gene expression by qRT-PCR in primary hepatocytes; type: cell-based
How it was run: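 Primary hepatocytes from male C57BL/6J, liver-specific glucagon receptor knockout or Txnip-deficient mice, seeded on collagen at 3×10^5 cells/well in serum-free DMEM. After 4 h attachment, medium changed and cells given varying test compound concentrations for 24 h. Pck1/G6pc read in the presence of glucagon. mRNA quantified by qRT-PCR; n = 3 for knockout hepatocytes.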

[2] = tested on: polymerase II (Pol II) binding to the TXNIP promoter; experiment: Chromatin immunoprecipitation of Pol II in INS-1 cells; type: cell-based, rat; conditions: ChIP
How it was run: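 INS-1 cells crosslinked in 1% formaldehyde/PBS for 15 min, then quenched with glycine. Lysed in SDS/Triton buffer, pH 8.1, with protease inhibitors, and sonicated (10 × 30 s pulses). 500 µg precleared lysate incubated with 4 µg anti-Pol II antibody or control IgG overnight at 4°C; 1/10 kept as input. Complexes captured on Protein A-Sepharose for 3 h, then washed in lysis, wash, LiCl and TE buffers. Regions probed: E-box, upstream TXNIP and IRS2 site. n = 3 independent experiments.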

αTC1-6 alpha cells = experiment: Alpha cell glucagon expression and secretion; type: cell-based, mouse; conditions: αTC1-6 cells
How it was run: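 αTC1-6 mouse alpha cells grown in DMEM with 10% FBS, 16.7 mM glucose, 1 mM sodium pyruvate and 15 mM HEPES at 37°C, 5% CO2. Cells exposed to 5 µM test compound or vehicle for 1 h. Low-glucose secretion run at 1.67 mM glucose. Secreted glucagon measured by mouse glucagon ELISA; protein measured by BCA assay.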

[3] = C57BL/6J mice, oral 100 mg/kg/day
[4] = livers of treated C57BL/6J mice
[5] = male C57BL/6J mice, oral 100 mg/kg/day, 3 weeks

For `CS(=O)(=O)NCC1CCCN(c2ncnc3ccc(C(F)(F)F)cc23)C1` (centres unmarked) [SRI-37330, N-((1-(6-(trifluoromethyl)quinazolin-4-yl)piperidin-3-yl)methyl)methanesulfonamide], the fasting blood glucose (C57BL/6J mice; [3]) was “slightly, but significantly lower”, the fasting serum glucagon (C57BL/6J mice; [3]) was “lower” and the fasting serum insulin (C57BL/6J mice; [3]) was “unchanged”. For the same compound, the non-fasting blood glucose (C57BL/6J mice; C57BL/6J mice, oral 100 mg/kg/day, within 3 days, persisted 3 weeks) was “small but significant decrease in blood glucose levels”, the “insulin tolerance test (ITT)” value (C57BL/6J mice; C57BL/6J mice, oral 100 mg/kg/day, 1 U/kg insulin i.p.) was “remained unaltered” and the “intraperitoneal glucose tolerance test (GTT)” value (C57BL/6J mice; C57BL/6J mice, oral 100 mg/kg/day, 3 g/kg glucose i.p. after 4 h fast) was “consistently and significantly improved glucose tolerance”. The “blood glucose during insulin-induced hypoglycemia” value (C57BL/6J mice; fasting mice, 15 min after insulin bolus 1 U/kg) was “able to maintain their blood glucose levels equally well to untreated controls”, the “fatty liver (liver histology)” value (C57BL/6J mice; lean mice) was “did not lead to any fatty liver” and the “liver expression of Pck1 and G6pc” value (C57BL/6J mice; [4]) was “lower expression”. The liver glycogen content (C57BL/6J mice; [4]) was “higher glycogen content”, the tolerability (C57BL/6J mice; male C57BL/6J mice, oral 100 mg/kg/day in drinking water, 3 weeks) was “well tolerated” and the body weight (C57BL/6J mice; [5]) was “no change in body weight”. For the same compound, the “gross abnormalities in organs at sacrifice” value (C57BL/6J mice; [5]) was “no gross abnormalities in any organs”, the “safety profile in vivo” value (C57BL/6J mice; mouse, in vivo) was “excellent safety profile in vivo” and the “liver and serum triglyceride levels” value (C57BL/6J mice; treated C57BL/6J mice) was “lower liver and serum triglyceride levels”. For the same compound, the liver transaminase levels (C57BL/6J mice; treated C57BL/6J mice) was “did not cause any elevation in liver transaminase levels”, the “effect on glucagon-induced expression of Pck1 and G6pc” value ([1]; primary hepatocytes of liver-specific glucagon receptor knockout mice (GcgR−/−L)) was “completely blunted” and the “glucagon-induced expression of Pck1 and G6pc” value ([1]; primary hepatocytes of wild-type C57BL/6J mice, 5 μM, 24h) was “inhibited”. The “TXNIP signaling genes in primary hepatocytes or livers” value ([1]; primary hepatocytes or livers of treated mice) was “not affected”, the “Pol II binding to the E-box motif region of the TXNIP promoter” value [2] was “effectively inhibited” and the “Pol II binding to upstream TXNIP promoter region and to IRS2 site” value [2] was “but not to an upstream TXNIP promoter region or to an established Pol II binding site”. The glucagon content (αTC1-6 alpha cells; 5 μM, 1h) was “did not lower proglucgon gene expression or glucagon content”, the glucagon secretion (αTC1-6 alpha cells; 5 μM, 1h) was “significantly lower glucagon secretion” and the proglucagon gene expression (αTC1-6 alpha cells; 5 μM, 24 h) was “did not lower proglucgon gene expression or glucagon content”. For the same compound, the “glucagon secretion in the context of low glucose” value (αTC1-6 alpha cells; 1.67 mM glucose) was “no effect on glucagon secretion” and the “glucagon secretion maximally stimulated by arginine and norepinephrine” value (αTC1-6 alpha cells; arginine 20 mM, norepinephrine 10 μM) was “no longer able to inhibit glucagon secretion”.
